From paper PMC8775362 (Molecular pharmaceutics, 2021)
Read-outs that look alike come from different tables or passages of the source. Non-standard residues stand in square brackets, D forms with d. Residues, ends and D or L forms follow the SMILES beside them. *: point of attachment. 5FAM = O=C1OC2(c3ccc(O)cc3Oc3cc(O)ccc32)c2ccc(C(=O)*)cc21; Trp(6-Cl) = N[C@@H](Cc1c[nH]c2cc(Cl)ccc12)C(=O)O; pY = N[C@@H](Cc1ccc(OP(=O)(O)O)cc1)C(=O)O; Ac3c = NC1(C(=O)O)CC1; Aib = CC(C)(N)C(=O)O; βAla = NCCC(=O)O

Tests used:
[1] = system: HepG2 human hepatocellular carcinoma cells; assay: Cell uptake and specificity of [^18F]6 in HepG2 cells; assay type: cell-based
Method in brief: (§1)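 Cells (HepG2 in MEM, SJSA-1 in RPMI 1640, both with 10% FBS) were seeded at 2×10^5/well and held overnight at 37°C. Medium was swapped for serum-free medium holding 18.5 kBq tracer; incubation was at 37°C for 0.5, 1 or 2 h. Blocking used unlabeled parent inhibitor, either 5–50 µM for 1 h or 25 µM for the time course.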

[2] = system: SJSA-1 human osteosarcoma cells; assay: Cell uptake and specificity of [^18F]6 in SJSA-1 cells; assay type: cell-based
Method in brief: as §1

P-glycoprotein = settings: neuroblastoma cells; cited from earlier work
[3] = cited from earlier work
MDM2 = settings: cited from earlier work

In the case of `COc1cc(C(=O)O)ccc1NC(=O)[C@@H]1N[C@@H](CC(C)(C)C)[C@](C#N)(c2ccc(Cl)cc2F)[C@H]1c1cccc(Cl)c1F` [RG7388, Idasanutlin], the “effect of blocking on [^18F]6 uptake” value ([1]; HepG2, 25 μM RG7388, all time points 30-120 min) is reported as “significantly decreased”, the inhibition at 50 µM ([1]; Homo sapiens, HepG2, 1 h, read-out: inhibition of [^18F]6 uptake) is reported as > 80% and the inhibition at 50 µM ([2]; Homo sapiens, SJSA-1, 1 h, read-out: inhibition of [^18F]6 uptake) is reported as > 80%. The “effect of blocking on [^18F]6 uptake” value ([2]; SJSA-1, 25 μM RG7388, all time points 30-120 min) was “significantly decreased”, the “substrate of P-glycoprotein” value (P-glycoprotein) was “not a good substrate” and the “stability in humans in vivo” value [3] was “fully stable”. The IC50 (MDM2; read-out: IC50 disrupting the MDM2-p53 interaction) was […].

In the case of `COc1ccc2[nH]c3c(-c4cccc5ccccc45)nccc3c2c1` [SP-141], the Kd (MDM2; read-out: binding affinity Kd) is given as 43 nM.

For `CSCC[C@H](NC(=O)[C@H](Cc1ccccc1)NC(=O)CCNC(=O)CCNC(=O)c1ccc2c(c1)C(=O)OC21c2ccc(O)cc2Oc2cc(O)ccc21)C(=O)NC(C)(C)C(=O)N[C@@H](Cc1ccc(OP(=O)(O)O)cc1)C(=O)N[C@@H](Cc1c[nH]c2cc(Cl)ccc12)C(=O)N[C@@H](CCC(=O)O)C(=O)NC1(C(=O)N[C@@H](CC(C)C)C(=O)N[C@@H](CC(N)=O)C(N)=O)CC1` [5-FAM-PMDM6] ({5FAM-βAla-βAla}-FM[Aib][pY][Trp(6-Cl)]E[Ac3c]LN-NH2; N-terminus and C-terminus assumed), the Kd (MDM2; read-out: binding affinity (Kd) towards MDM2, literature, same assay) is listed as 1 ± 0.1 nM.

For `CC(C)[C@@H](CS(=O)(=O)C(C)C)N1C(=O)[C@@](C)(CC(=O)O)C[C@H](c2cccc(Cl)c2)[C@H]1c1ccc(Cl)cc1` [AMG232], the IC50 (MDM2; read-out: IC50 inhibiting the MDM2-p53 interaction) is given as […].
